In ChEMBL document CHEMBL3091285, “Cytotoxic compounds from invasive giant salvinia (Salvinia molesta) against human tumor cells” (Bioorg Med Chem Lett, 2013):

Legend:
A549 = test: Cytotoxicity against human A549 cells assessed as growth inhibition by WST-8 assay; format: functional
[1] = Cytotoxicity against human MRC5 cells assessed as growth inhibition by WST-8 assay; format: cell-based
HL-60 = test: Cytotoxicity against human HL60 cells assessed as growth inhibition by WST-8 assay; format: functional
[2] = Cytotoxicity against human PANC1 cells assessed as growth inhibition by WST-8 assay; format: functional; conditions: PANC-1
PC-3 = test: Cytotoxicity against human PC3 cells assessed as growth inhibition by WST-8 assay; format: functional
[3] = Cytotoxicity against human BxPC3 cells assessed as growth inhibition by WST-8 assay; format: functional; conditions: BXPC-3
BXPC-3 = test: Antiproliferative activity against human BxPC3 cells after 12 to 48 hrs by CCK-8 assay; format: functional, cell-based
In short: (§1)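 Pancreatic cancer cells (PANC-1, BxPC-3) exposed to test compound at 0 (control), 5, 10, 20, 40, 60, 80 or 100 uM, with concentration levels differing between compounds. Proliferation followed over incubation time, with viable cell number (x1,000) plotted against hours to assess dose-dependent suppression.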

MDA-MB-231 = test: Cytotoxicity against human MDA-MB-231 cells assessed as growth inhibition by WST-8 assay; format: functional
PANC-1 = test: Antiproliferative activity against human PANC1 cells after 12 to 48 hrs by CCK-8 assay; format: functional, cell-based; in short: as §1

Structure (SMILES) | GI50 (A549) [µM] | GI50 [1] [µM] | GI50 (HL-60) [µM] | GI50 [2] [µM] | GI50 (PC-3) [µM] | GI50 [3] [µM] | inhibition (BXPC-3) | GI50 (MDA-MB-231) [µM] | inhibition (PANC-1)
COc1cc2c(cc1C(C)C)C(=O)C(O)=C1C(C)(C)CCC[C@@]12C | 21.2 |  |  |  |  |  |  |  | 
CC(C)c1ccc2c3c(ccc2c1)C(C)(C)CCC3 | > 100 | > 100 | > 100 | > 100 | > 100 | > 100 |  |  | 
CC(C)c1cc2c(cc1O)[C@@]1(C)CCCC(C)(C)[C@@H]1C[C@H]2CC1=CCC(O)(C(C)C)CC1 (some centres not stated) | 62.9 | 58.4 | 48.1 | 60.4 | 54.2 | 87.3 | Dose-dependent effect | 75 | Dose-dependent effect
CC(C)c1cc2c(cc1O)[C@@]1(C)CCCC(C)(C)[C@@H]1CC2=O [SUGIOL] | 79.8 | > 100 | 68.6 | 87.9 | > 100 | 36.1 |  |  | 
CC(C)c1cc2c(c(O)c1O)[C@@]1(C)CCCC(C)(C)C1=C(O)C2=O [14-DEOXYCOLEON U] | 9.1 | 24.8 | 13.3 | 22.6 | 8.39 | 37.3 |  | > 100 | 
CC(C)c1cc2c(cc1O)[C@@]1(C)CCCC(C)(C)[C@@H]1CC2O (some centres not stated) | 75.1 | 70.5 | 75.2 | 78.2 | 85.6 | 74.7 |  |  | 
CC(C)c1cc2ccc3c(c2cc1O)CCCC3(C)C | 42.2 | 55.4 | 50 | 37.5 | 43.6 | 36.4 |  |  | 
CC(C)c1cc2c(cc1O)[C@@]1(C)CCCC(C)(C)C1=C(O)C2=O | 11.1 | 20 | 11.5 | 23.1 | 13.2 | 25 | Dose-dependent effect |  | Dose-dependent effect
CC(C)c1cc2c(cc1O)[C@@]1(C)CCCC(C)(C)C1=CC2=O | 84.5 |  | 92.8 | > 100 | > 100 | > 100 |  |  | 
CC(C)C1=Cc2ccc3c(c2C(=O)C1=O)C(=O)CCC3(C)C | 24.9 | 20.4 | 23.3 | 32.1 | 19 | 20.5 |  |  | 
CC(C)c1cc2c(cc1O)[C@@]1(C)CCCC(C)(C)[C@@H]1CC2 [FERRUGINOL] | 30.7 | 40 | 27.3 | 41.1 | 56.5 | 21.1 |  |  | 
CC(C)c1cc(C=O)c([C@@]2(C)CCCC(C)(C)[C@@H]2C=O)cc1O | 93.8 |  |  |  |  |  |  |  | 
CC(C)c1cc2c(cc1O)[C@@]1(C)CCCC(C)(C)[C@@H]1C=C2 | 53.8 | 59.2 | 66.5 | 46.7 | 58.1 | 37.5 |  |  | 
CO[C@H]1c2cc(C(C)C)c(O)c(O)c2[C@@]23CCCC(C)(C)[C@@H]2[C@@H]1OC3=O | 86.5 |  |  |  |  |  |  |  | 
CC(C)C1=C(O)C(=O)C2=C(CC[C@H]3C(C)(C)CCC[C@]23C)C1=O [ROYLEANONE] | 30.1 | 45.7 | 36.3 | 52.6 | 27.1 | 51 |  |  | 
CC(C)C1=C(O)C(=O)C2=C(C=C[C@H]3C(C)(C)CCC[C@]23C)C1=O | 48 | 40.2 | 30 | 51.3 | 46.3 | 41.7 |  |  | 
CC(C)c1cc2c(c(O)c1O)[C@@]1(C)CCCC(C)(C)[C@@H]1CC2=O [DEMETHYLCRYPTOJAPONOL] | 35 | 40.2 | 35.3 | 43.1 | 41 | 45 |  |  | 
